Test results as given in ChEMBL document CHEMBL4699441, “Identification and Preclinical Evaluation of the Bicyclic Pyrimidine γ-Secretase Modulator BMS-932481” (ACS Med Chem Lett, 2019).
Active and inactive are the calls of the source. The calls are words filed in the database; no cut-off is given here.

What was measured:
[1] = Toxicity in rat assessed as change in gamma-secretase modulator function at 100 mg/kg, po administered for 2 week; format: organism-based; settings: in vivo, 336 h, time 2 weeks
Cytochrome P450 2B6 = target: T1, Cytochrome P450 2B6 (Homo sapiens, UniProt P20813); assay: Inhibition of CYP2B6 in human liver microsomes; format: ADME
T1 sequence (P20813 whole entry): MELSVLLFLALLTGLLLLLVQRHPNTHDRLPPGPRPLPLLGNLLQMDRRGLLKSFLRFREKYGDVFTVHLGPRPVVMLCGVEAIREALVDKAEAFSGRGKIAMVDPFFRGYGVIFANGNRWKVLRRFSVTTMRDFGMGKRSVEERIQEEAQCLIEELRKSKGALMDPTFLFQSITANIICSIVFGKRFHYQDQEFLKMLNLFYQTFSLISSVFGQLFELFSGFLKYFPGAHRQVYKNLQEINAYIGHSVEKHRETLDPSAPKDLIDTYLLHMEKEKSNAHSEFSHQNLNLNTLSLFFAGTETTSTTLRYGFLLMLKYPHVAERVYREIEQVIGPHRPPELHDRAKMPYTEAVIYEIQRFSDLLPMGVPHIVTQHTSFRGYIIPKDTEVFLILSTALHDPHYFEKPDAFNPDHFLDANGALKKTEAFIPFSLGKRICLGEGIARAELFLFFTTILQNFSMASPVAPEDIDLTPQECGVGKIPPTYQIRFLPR

[2] = Toxicity in rat assessed as stress at 100 mg/kg, po administered for 2 week; format: organism-based; settings: in vivo, 336 h, time 2 weeks
[3] = Hepatotoxicity in rat at 100 mg/kg, po administered for 2 week; format: toxicity, organism-based; settings: in vivo, 336 h, time 2 weeks
Summary of the method: (§1)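 Rats given oral doses of 10, 30 or 100 mg/kg daily for 2 weeks in a repeat-dose toxicity study.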

[4] = Dissociation constant, pKa of compound; format: physicochemical
Cytochrome P450 2C8 = target: T2, Cytochrome P450 2C8 (Homo sapiens, UniProt P10632); assay: Inhibition of CYP2C8 in human liver microsomes; format: ADME
T2 sequence (P10632 whole entry): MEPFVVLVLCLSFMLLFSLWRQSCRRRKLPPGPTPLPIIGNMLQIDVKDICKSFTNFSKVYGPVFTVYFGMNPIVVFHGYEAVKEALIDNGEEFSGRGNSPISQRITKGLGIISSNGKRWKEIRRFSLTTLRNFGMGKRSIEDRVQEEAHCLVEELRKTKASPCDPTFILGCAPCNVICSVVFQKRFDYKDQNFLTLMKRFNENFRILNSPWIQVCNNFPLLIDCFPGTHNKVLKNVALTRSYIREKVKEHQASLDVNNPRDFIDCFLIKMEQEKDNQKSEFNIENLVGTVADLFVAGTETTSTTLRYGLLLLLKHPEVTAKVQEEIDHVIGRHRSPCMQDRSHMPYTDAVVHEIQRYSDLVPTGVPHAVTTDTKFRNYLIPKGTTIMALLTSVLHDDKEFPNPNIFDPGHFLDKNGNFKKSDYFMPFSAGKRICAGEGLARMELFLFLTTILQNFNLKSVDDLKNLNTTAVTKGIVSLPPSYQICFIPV

[5] = Volume of steady state distribution in Sprague-Dawley rat at 2 mg/kg, iv measured up to 24 hrs by LC-MS/MS analysis; format: ADME, organism-based; settings: in vivo
Summary of the method: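 Sprague–Dawley rats; 2 mg/kg given as 5 min iv infusion in 9:1 PEG:EtOH; n = 5; volume of distribution at steady state.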

[6] = Ratio of drug level in brain to plasma in Harlan Sprague-Dawley rat at 10 mg/kg, po measured after 5 hrs; format: ADME, organism-based; settings: read-out: BPR
H4 = assay: Inhibition of amyloid beta (1 to 40) secretion in human H4 cells overexpressing APP incubated for 24 hrs by MALDI-TOF mass spectrometric analysis; format: functional, cell-based
[7] = Cardiotoxicity in unconscious telemeterized rabbit assessed as change in QTcf time at 3 mg/kg; format: toxicity, organism-based, Oryctolagus cuniculus; settings: in vivo
Brain = assay: Antialzheimer activity in rat brain assessed as reduction in amyloid beta (1 to 42) AUC at 3 mg/kg measured after 24 hrs relative to control; format: functional; design: scale not given: the % may be the effect or the level left
Summary of the method: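 Rats dosed orally; brain Aβ1-42 followed over 24 h, and the reduction in brain Aβ1-42 AUC integrated over 0–24 h was fitted to an indirect response PK/PD model.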

[8] = Reduction in amyloid beta (1 to 42) secretion in brain in triple transgenic LaFerla mouse at 30 mg/kg, po measured after 3 hrs relative to control; format: functional
Summary of the method: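 Triple transgenic LaFerla mice (APP Swedish, MAPT P301L, PSEN1 M146V) given 30 mg/kg po; brain Aβ1-42 measured 3 h postdose; n = 3.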

[9] = Cardiotoxicity in unconscious telemeterized rabbit assessed as increase in QTcv time at 10 mg/kg; format: toxicity, organism-based, Oryctolagus cuniculus; settings: in vivo
[10] = target: T3, Nuclear receptor subfamily 1 group I member 2 (Homo sapiens, UniProt O75469); assay: Transactivation of PXR (unknown origin) assessed as CYP450 induction; format: ADME
T3 sequence (O75469 whole entry): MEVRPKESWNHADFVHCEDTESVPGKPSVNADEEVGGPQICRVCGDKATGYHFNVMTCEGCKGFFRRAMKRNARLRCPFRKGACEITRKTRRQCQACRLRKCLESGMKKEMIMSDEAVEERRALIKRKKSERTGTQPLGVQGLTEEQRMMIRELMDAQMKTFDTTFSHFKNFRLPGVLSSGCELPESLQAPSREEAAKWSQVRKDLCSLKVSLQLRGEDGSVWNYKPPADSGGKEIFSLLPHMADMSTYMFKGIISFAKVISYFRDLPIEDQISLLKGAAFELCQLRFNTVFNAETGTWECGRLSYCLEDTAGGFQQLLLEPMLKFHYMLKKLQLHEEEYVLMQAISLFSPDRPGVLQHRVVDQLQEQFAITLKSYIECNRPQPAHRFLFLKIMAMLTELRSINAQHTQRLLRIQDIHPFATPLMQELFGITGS

[11] = Inhibition of amyloid beta (1 to 42) secretion in human H4 cells overexpressing APP incubated for overnight by HTRF analysis; format: functional, cell-based
[12] = target: Gamma-secretase (Homo sapiens) (UniProt Q96BI3+Q9NZ42+Q8WW43+P49768+Q92542+P49810); assay: Modulation of gamma-secretase in human H4 cells overexpressing APP incubated assessed as increase in amyloid beta (1 to 37) secretion for 24 hrs by MALDI-TOF mass spectrometric analysis; format: cell-based; settings: filed as modulator
Summary of the method: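 H4-APPsw cells treated with compound; secreted Aβ species quantified by mass spectrometry; total Aβ1-x checked by ELISA up to 10 μM.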

[13] = Inhibition of amyloid beta (x to 42) secretion in human H4 cells overexpressing APP incubated for overnight by HTRF analysis; format: functional, cell-based
[14] = Volume of steady state distribution in cynomolgus monkey at 1 mg/kg, iv measured up to 24 hrs by LC-MS/MS analysis; format: ADME, organism-based, Macaca fascicularis; settings: in vivo
Summary of the method: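 Male Beagle dog or male cynomolgus monkey; 1 mg/kg as 5 min iv infusion in 9:1 PEG:EtOH; n = 3; volume of distribution at steady state.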

[15] = Induction of necrosis in rat at 100 mg/kg, po administered for 2 week; format: organism-based; settings: in vivo, 336 h, time 2 weeks; summary of the method: as §1
[16] = Hemodynamic activity in unconscious telemeterized rabbit assessed as increase in blood pressure at >= 10 mg/kg; format: ADME, organism-based, Oryctolagus cuniculus; settings: in vivo

SMILES: CNc1nc(Nc2ccc(-n3cnc(C)n3)c(OC)c2)nc2c1CC[C@H]2c1ccc(F)cc1
- Activity [1]: Non-Toxic
- IC50 (Cytochrome P450 2B6): > 40000 nM
- Activity [2]: Non-Toxic
- Activity [3]: Non-Toxic
- pKa [4]: 2
- IC50 (Cytochrome P450 2C8): 4500 nM
- Vdss [5]: 2.3 L/kg
- Kp at 5 h [6]: 0.23
- inhibition (H4): Active
- Activity [7]: Non-Toxic
- Activity (Brain): 45%
- inhibition in vivo at 30 mg/kg [8]: 81%
- Time [9]: 10 ms
- EC50 [10]: > 2700 nM
- IC50 [11]: 6.6 nM
- inhibition [12]: Active
- IC50 [13]: 5.5 nM
- Vdss [14]: 5.4 L/kg
- Activity [15]: Non-Toxic
- Activity [16]: Non-Toxic
